Usually apparent Kd stands for the concentration giving half-maximal binding under the conditions of the assay.

Results on 48 sequences are retold here after the EternaBench riboswitch data.

The data set concerns MS2 coat protein. Briefly: apparent Kd, MS2 coat protein; higher = weaker binding; RNA-MaP array; FMN 200 µM where present. The essentials:
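Designs on Illumina sequencing-chip clusters, transcribed by stalled E. coli RNA polymerase, were exposed to SNAP-549-labelled MS2 coat protein in doubling steps from 0.7 or 1.5 nM up to 3 µM, without and then with constant ligand. The buffer held 100 mM Tris-HCl pH 7.5, 80 mM KCl, 4 mM MgCl2, BSA, DTT, yeast tRNA and Tween-20. Apparent Kd values are medians of filtered per-cluster binding-curve fits to green signal normalised to red-channel RNA signal and control-cluster median Fmax.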

[1] abbreviates: designed as: OFF switch for flavin mononucleotide, no ligand.
The mark [2] stands for this setting: ligand present: flavin mononucleotide, designed as: OFF switch for flavin mononucleotide.
Setting [3] is: designed as: ON switch for flavin mononucleotide, no ligand.
Setting [4] is: ligand present: flavin mononucleotide, designed as: ON switch for flavin mononucleotide.

As for “CACUGCAAUGUAGGAUAUCGACUGGAUAACAGUCGAGAAGGACAUGAGGAUCACCCAUGUACUUUGAGUGAAUAAUAAGCAGUG”, the “apparent Kd” value reads like this: under setting [1], 16.5 nM; under setting [2], 59.7 nM.
The like results for “AGAUCACAUGAGGAUCACCCAUGUGAGGAUAUGAUACUAUGUACUUCGGUACAUAGUAUCAGAAGGCAUAUGAA” were, in that order, 27.7 nM and 33.4 nM.
Consider “AUUAUAUAGUUAGGAUAUUGAUUAUUAUUUUAACAUGAGGAUCACCCAUGUAGCCUUAUGUAUAACAAGAAGGAACAUUUAUUA”, for which the “apparent Kd” value is, setting by setting: under setting [1], 114 nM; under setting [2], 132 nM.
On to “GUGGUCAGACAUGAGGAUCACCCAUGUGGAAUAAAUAAGGGAGAGGAUAUAUAAUAUAGGAUAUAAUAGAAGGCUCGGUUGGUG”, for which the “apparent Kd” value is, setting by setting: under setting [3], 82.5 nM; under setting [4], 111 nM.
As for “CGUACUCAAAGAGUACCAAUACGAACAUGAGGAUCACCCAUGUAGGAUAUGCUACUCAAAGAGUAGCAGAAGGACAUGUGCCUA”, the “apparent Kd” value under setting [1] worked out at 19.3 nM and the “apparent Kd” value under setting [2] came out at 73.2 nM.
The like results for “AUCAAUCGUGUAGGAUAUGCGUGGCGAAGCUAUGCAGAAGGACAUGAGGAUCACCCAUGUCUUUCUGUCUGCGUACAGACAGGA” were, in that order, 18 nM and 43.4 nM.
Take “UGGUCAUGAUCAGGAUAUUAACAUGGGCUACAUUAAGAAGGGAUAGUGAGAUACGAACUGAACGACAUGAGGAUCACCCAUGUA”: the “apparent Kd” value runs as follows: under setting [3], 44.8 nM; under setting [4], 34.3 nM.
The like results for “GUCGGAAACGACAAAAGUAGCAUACGAGAAGGUUGAUCCAAGACAUGAGGAUCACCCAUGUAGAUAGAGGAUAUUGAAUGCUAC” were, in that order, 310 nM and 244 nM.
Consider “CCGGAAAUGAAGGAUAUAGGUGUCGAUAGACACCUAGAAGGUCAUACAUGAGGAUCACCCAUGUGUCCUACCGG”, for which the “apparent Kd” value was 16.1 nM under setting [1] and 30.6 nM under setting [2].
The like results for “GAUCAACAUGAGGAUCACCCAUGUGAGGAUAUGAUACUAUGUACUUCGGUACAUAGUAUCAGAAGGCACAUUGA” were, in that order, 87.2 nM and 367 nM.
On to “AUACAUGAGGAUCACCCAUGUUACUGGGUCUAUAUAGAACGUAGAAGGAUGAUAUUAUAAAUAUCAUAGGAUAUACUAUUUUGU”, for which the “apparent Kd” value reads like this: under setting [1], 29.9 nM; under setting [2], 35.3 nM.
For the sequence “GUGCACAUUCGAGGAUAUCGGAGAGAGAUCCUUCGAGAAGGCGAUUCAUGCUGUAUUAUCCUGGACAUGAGGAUCACCCAUGUG”, the “apparent Kd” value reads like this: under setting [3], 199 nM; under setting [4], 127 nM.
“CAGCCCUGAGGAUAUCCAUCCUUGUACAUGAGGAUCACCCAUGUUUUCCUCUGGGCUUUUGGAGAAGGCAGGUAUC”: the “apparent Kd” value by setting is: under setting [1], 78.3 nM; under setting [2], 82.3 nM.
With “GGGAUGCUAGGAUAUACAUCGGGCUCCAGGAUGUUCCGGGAACAUGAGGAUCACCCAUGUAGAAGGAGCGUAUG”, the “apparent Kd” value by setting is: under setting [1], 80.4 nM; under setting [2], 50.6 nM.
For the sequence “AGGAGACAUGAGGAUCACCCAUGUGCACGUGGACGAGGAUAUGCUAGUAGAAGAUAGAAUGCAGAAGGCGUAAGAA”, the “apparent Kd” value runs as follows: under setting [3], 75.7 nM; under setting [4], 76.8 nM.
Turning to “UCAUUAUAGAUCCAUUUUAACUACAUGAGGAUCACCCAUGUGCAGGAUAUCGAUUGUUUUACUUUCGAGAAGGGCAAAUACAGA”, the “apparent Kd” value stood at 78 nM under setting [1] and 202 nM under setting [2].
For the sequence “AGCUGUGGCCGAGGAUAUCUGAACUCAAUAACCGAAAUAUAAUCGGACAUGAGGAUCACCCAUGUAGAGAAGGCGGUCUCAGCA”, the “apparent Kd” value under setting [1] was 34 nM and the “apparent Kd” value under setting [2] was 56.5 nM.
On to “ACAUGCGGAUGAGGAUAUUCAUCCAUGAGGAUAGAAGAAGGCAUACAUGAGGAUCACCCAUGUAUACGCAUGAGGAUCCCUUAU”, for which the “apparent Kd” value is, setting by setting: under setting [1], 23.6 nM; under setting [2], 28.7 nM.
Consider “CUUCGUAUAGAGGAUAUAGGAUACCUCGGUGUCCUAGAAGGCUGUACAUGAGGAUCACCCAUGUACUUCAGAUC”, for which the “apparent Kd” value runs as follows: under setting [1], 11.6 nM; under setting [2], 16 nM.
As for “GGUGGACAUGAGGAUCACCCAUGUGAGGAUAUCGGCCGGCUCGUGGUGGCUGGCUUCUCGAGAAGGCGCAUAGU”, the “apparent Kd” value by setting is: under setting [1], 69.4 nM; under setting [2], 118 nM.
“AAUAACAGAGGAUAUACUGUUUUAUGUGUUUGUUGUUUUGAACAUGAGGAUCACCCAUGUAGAAGGCUGAGUAA”: the “apparent Kd” value is, setting by setting: under setting [1], 29.1 nM; under setting [2], 25.9 nM.
“AAAUAGGCAGGAUAUACAUGAGGAUCACCCAUGUGCCUAUGAAAGGUAAUUUUGAAAGGUAGAAGGGCCUAAAA”: the “apparent Kd” value under setting [1] turned out to be 10.5 nM and the “apparent Kd” value under setting [2] is 12.1 nM.
The like results for “CGAUCGUUGCAGAAGGUUAUUUUUUUAACAAUUCUCUUAACAUGAGGAUCACCCAUGUUUUUGAUGAAGGAUAUGCAAGGGUCG” were, in that order, 5.76 nM and 5.5 nM.
The like results for “AGAUCACAUGAGGAUCACCCAUGUGAGGAUAUAGAUUCAAGAGCUUCGGCUCUAAAGUCUAGAAGGCGCUAUGA” were, in that order, 25.1 nM and 25.6 nM.
Consider “AUGGUUCGGUCAGGAUAUCGUAGAUUGAAUAGUAUGAUUUACAUGAGGAUCACCCAUGUUACAUACGAGAAGGGACCGAAUCAU”, for which the “apparent Kd” value reads like this: under setting [1], 15.5 nM; under setting [2], 10.4 nM.
Regarding “UUACUACAUGUAGGAUAUGCGUGGCGAAGCUAUGCAGAAGGACAUGAGGAUCACCCAUGUUUUAGCGUCUGCGUACAGAUGCGU”, the “apparent Kd” value runs as follows: under setting [1], 19 nM; under setting [2], 28.4 nM.
Take “CGCUACUACCAGAAGGACAUGAGGAUCACCCAUGUAGGAUAUGGGUUACAAGUACCAGUGUAGAGAAACUACGCUACAGUAGCG”: the “apparent Kd” value reads like this: under setting [3], 29.8 nM; under setting [4], 8.3 nM.
In the case of “CGAUGACUGGUGAGGAUAUCGUGUUCGAAAGAACGUGAGAAGGCACAUGAGGAUCACCCAUGUGAUCCUCAUCG”, the “apparent Kd” value worked out at 29.8 nM under setting [1] and 206 nM under setting [2].
The like results for “AUUAUGUUAGGAUAUGCUUAUGGUGGAUAGUCCAAUAUGGUGCAGAAGGGACAUGAGGAUCACCCAUGUACUGA” were, in that order, 83.2 nM and 90.3 nM.
In the case of “GCUGUGGCAUGAGGAUAUGGUCAGCUUUGCUGACCAGAAGGCAUGUCAAUAGACAUGAGGAUCACCCAUGUAGUUAACACAGCA”, the “apparent Kd” value under setting [3] worked out at 572 nM and the “apparent Kd” value under setting [4] was found to be 40.7 nM.
Take “UGGUACUAGGGAGGAUAUGGGAAGAUACAUGAGGAUCACCCAUGUUUAAGAAUGCCGAGAGGCAACUAGAAGGCCCUAGGACCU”: the “apparent Kd” value is, setting by setting: under setting [3], 434 nM; under setting [4], 18.5 nM.
In the case of “GUACUGAGGCUUUGCUUUAGUCGUACAUGAGGAUCACCCAUGUAGGAUAUGGUAGGCUUUGCUUACCAGAAGGACAGAGUGAUC”, the “apparent Kd” value is, setting by setting: under setting [1], 168 nM; under setting [2], 85.7 nM.
The corresponding values for “UCGUCGUCAGGAUAUUUUGUAUUGCAGAUUUCGCAGUUGCCAAAGAAGGGACAUGAGGAUCACCCAUGUAGUCU” are 32.6 nM and 42.2 nM.
With “AAAAAAAAAAGGCAGGAUAUCCAAAAAAAAACAUGAGGAUCACCCAUGUAAAAAAAAAAAAAAUGGGAGAAGGGUCAAAAAAAAAA”, the “apparent Kd” value is, setting by setting: under setting [3], 88.8 nM; under setting [4], 34 nM.
As for “AAUAUAAAGAGCUGGCUCCAAAUAACAUGAGGAUCACCCAUGUAGGAUAUCAGCACGAUAAGUGCUGAGAAGGACAUCCAGCUC”, the “apparent Kd” value runs as follows: under setting [1], 15 nM; under setting [2], 15.6 nM.
As for “GCGUAAUAGGUGUAGCUAGUCAUUCAAGAAGGGUGGAGAACAUGAGGAUCACCCAUGUAGUUUAUACAGGAUAUUGAUAUACGC”, the “apparent Kd” value reads like this: under setting [3], 552 nM; under setting [4], 138 nM.
As to “CGAUUAUUGAUCCAUUUUUACAACAUGAGGAUCACCCAUGUGCAGGAUAUCGUGAUUAUUAUCAACGAGAAGGGCAAAUUCACG”, the “apparent Kd” value was 49 nM under setting [1] and 137 nM under setting [2].
On to “ACAUGCUGCCGGCAGGAUAUCGCUUGGCGGACAUGAGGAUCACCCAUGUGAGAAAGUCGCGCGCGCGAGAAGGGCCAUGGUAUCAG”, for which the “apparent Kd” value worked out at 98.2 nM under setting [3] and 80 nM under setting [4].
Turning to “UUCGGCAGUGCAGGAUAUCUAGAGAAACACCUAAGAGAAGGGCAAACAUGAGGAUCACCCAUGUUUGGCGUGAGGUGAAGUUAG”, the “apparent Kd” value worked out at 5.99 nM under setting [1] and 6.02 nM under setting [2].
The corresponding values for “GUCAUACAUGAGGAUCACCCAUGUGAGGAUAUGAGUGGUGCUGAUAGGUCGGCACCACUCAGAAGGCGCAUGAU” are 77.1 nM and 293 nM.
With “GGAUAGGACAGAGGAUAUACGUGCUAGAGAUACUAGCAAAAUUUCCUCACAUGAGGAUCACCCAUGUAGAAGGCUGUCAUAUCG”, the “apparent Kd” value is, setting by setting: under setting [1], 14.8 nM; under setting [2], 306 nM.
Consider “AUAACUGUACGAGGAUAUCCAAGGGCAGCCCUAGGAGAAGGCGUACAUGAGGAUCACCCAUGUACUAUAUGGAGUUCGCUCGUG”, for which the “apparent Kd” value runs as follows: under setting [1], 30.7 nM; under setting [2], 88.4 nM.
For the sequence “CUUUUGUGAGGAUAUCAGUAGUAAAUAAAUAAAAUUACUACUGAGAAGGCACAUGAGGAUCACCCAUGUUCCUC”, the “apparent Kd” value was determined as 41.2 nM under setting [1] and 305 nM under setting [2].
The corresponding values for “GAGCGAAAGCUCAAUGUCGAUAGCAGAAGGACAUGUAAUCAUGAAAUAACAUGAGGAUCACCCAUGUAGGAUAUGCUAUCGACU” are 309 nM and 88.8 nM.
As to “AGGUUGGGAGGAUAUCCAAUAUAUGACAUGAGGAUCACCCAUGUUUCCACUCGUACCUCCGGAGAAGGCCCUUCCA”, the “apparent Kd” value runs as follows: under setting [1], 21.7 nM; under setting [2], 23 nM.
Regarding “CACUCACAUGAGGAUCACCCAUGUCCUAGCAGGUCAGGAUAUAGCUCGGAUGCGUUGAGUCUAGAAGGGACAGGUU”, the “apparent Kd” value under setting [3] was 184 nM and the “apparent Kd” value under setting [4] was determined as 63.6 nM.
As for “AACAUGGUAUCAGGAUAUGGGUGUCACAACCACUCAGAAGGGAUACCGAUGACAUGAGGAUCACCCAUGUCGCUAUUUACCUGU”, the “apparent Kd” value was 17.2 nM under setting [3] and 7.98 nM under setting [4].
As for “AAGUAUAGAGGAUAUAGUGAGUACUACAUGAGGAUCACCCAUGUUCUUCGUUACGUAUUUCUAGAAGGCUGAUAAA”, the “apparent Kd” value stood at 105 nM under setting [1] and 248 nM under setting [2].
